Measurements taken from ChEMBL document CHEMBL1157859, “Synthesis of some new pyrimido[2',1':2,3]thiazolo[4,5-b]quinoxaline derivatives as anti-inflammatory and analgesic agents” (2010).

Experiments:
Assay type in all cases: functional
Rattus norvegicus [1] = assay: Antiinflammatory activity in Sprague-Dawley rat assessed as protection against carrageenan-induced paw edema at 20 mg/kg, po administered 1 hr before carrageenan challenge measured after 1 hr
Method in brief: (§1)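 Female Sprague–Dawley rats, fasted 18 h, 6 per group. Given 20 mg/kg orally as an aqueous suspension in distilled water, 1 h before 0.1 mL of 1% w/v carrageenan injected subcutaneously into the left hind footpad. Paw volume was read by mercury plethysmometer before injection and hourly for 4 h. Inhibition % = (Ec − Et)/Ec from edema rates; mean ± S.E, n = 6.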

Rattus norvegicus [2] = assay: Antiinflammatory activity in Sprague-Dawley rat assessed as protection against carrageenan-induced paw edema at 20 mg/kg, po administered 1 hr before carrageenan challenge measured after 2 hrs; method in brief: as §1
Rattus norvegicus [3] = assay: Antiinflammatory activity in Sprague-Dawley rat assessed as protection against carrageenan-induced paw edema at 20 mg/kg, po administered 1 hr before carrageenan challenge measured after 3 hrs; method in brief: as §1
Mus musculus [4] = assay: Analgesic activity in Swiss mouse at 20 mg/kg, po assessed as reaction time after 30 mins by hot plate method
Method in brief: (§2)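 Swiss mice (25–30 g, both sexes), 6 per group, given an oral aqueous suspension at 20 mg/kg. Reaction time on a hot plate was taken as the interval to hind-paw licking or jumping, with a 60 s cut-off. It was measured before dosing (0 min) and at 15, 30, 60 and 90 min after treatment. Mean of six animals.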

Mus musculus [5] = assay: Analgesic activity in Swiss mouse at 20 mg/kg, po assessed as reaction time after 60 mins by hot plate method; method in brief: as §2
Mus musculus [6] = assay: Analgesic activity in Swiss mouse at 20 mg/kg, po assessed as reaction time after 90 mins by hot plate method; method in brief: as §2
Mus musculus [7] = assay: Analgesic activity in Swiss albino mouse assessed as protection against acetic acid-induced writhing at 20 mg/kg, po after 30 mins
Method in brief: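 Swiss mice (25–30 g, both sexes), fasted 16 h, 6 per group. Dosed orally at 20 mg/kg as an aqueous suspension; controls got distilled water. After 30 min, 0.7% aqueous acetic acid was given at 10 mL/kg. Writhes were counted for 20 min. % protection = (control mean − treated mean)/control mean × 100.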

Mus musculus [8] = assay: Analgesic activity in Swiss albino mouse assessed as protection against acetic acid-induced writhing at 20 mg/kg, po after 1 hr
Mus musculus [9] = assay: Analgesic activity in Swiss albino mouse assessed as protection against acetic acid-induced writhing at 20 mg/kg, po after 2 hrs
Mus musculus [10] = assay: Analgesic activity in Swiss albino mouse assessed as protection against acetic acid-induced writhing at 20 mg/kg, po after 3 hrs

SMILES	Activity (Rattus norvegicus [1]) [%]	Activity (Rattus norvegicus [2]) [%]	Activity (Rattus norvegicus [3]) [%]	Time (Mus musculus [4]) [s]	Time (Mus musculus [5]) [s]	Time (Mus musculus [6]) [s]	Activity (Mus musculus [7]) [%]	Activity (Mus musculus [8]) [%]	Activity (Mus musculus [9]) [%]	Activity (Mus musculus [10]) [%]
O=c1c2c(-c3ccc(Cl)cc3)c3c(nc2nc2sc4nc5ccccc5nc4n12)/C(=C\c1ccc(Cl)cc1)CCC3	45.7	43.2	38.2	8.61	9.06	9.22	45	53	55.6	36.3
COc1ccc(/C=C2/CCCc3c2nc2nc4sc5nc6ccccc6nc5n4c(=O)c2c3-c2ccc(OC)cc2)cc1	48	52.2	40.1	8.67	9.82	10.4	51.4	53	56.5	38.6
Nc1cc(=O)n2c(n1)sc1nc3ccccc3nc12	55.3	61	41.2	8.42	9.41	10.7	60.4	68	73.3	46.3
O=C([O-])Cc1ccccc1Nc1c(Cl)cccc1Cl.[Na+] [DICLOFENAC SODIUM]	52.4	60.3	42	10	11.4	13.2	46	55.2	62	39
O=c1cc(/N=C/c2ccncc2)nc2sc3nc4ccccc4nc3n12	51.1	54.2	33.4	9.66	9.82	10.4	60.2	64.1	68.2	51.1
Cc1cc(C)c2c(N)c3c(=O)n4c(nc3nc2n1)sc1nc2ccccc2nc14	58.5	60.4	45.5	10.1	10.7	7.62	72.2	75	76.2	60.3
O=c1c2ccccc2[nH]c2nc3sc4nc5ccccc5nc4n3c(=O)c12	40.2	41.5	30.1	8.16	9.78	10.1	42.5	49	53.1	38.4
O=c1c2cc3ccccc3nc2nc2sc3nc4ccccc4nc3n12	45.3	47.6	37.6	8.84	10.6	10.9	40.4	46	47.8	35.2
Nc1cc(=O)[nH]c(Sc2nc3ccccc3nc2Cl)n1	58.8	58.3	41.3	8.42	9.41	10.7	68	73	75.4	57.2
O=c1c2cc3c(nc2nc2sc4nc5ccccc5nc4n12)CCCC3	38.8	41.3	24.3	8.4	10.4	10.7	42.2	45	45.1	34.7
Cc1nn(-c2ccccc2)c2nc3nc4sc5nc6ccccc6nc5n4c(=O)c3cc12	48.6	56.1	33.8	7.55	8.6	12	45.7	52	58.3	35.5
O=c1c2c(-c3ccccc3)c3c(nc2nc2sc4nc5ccccc5nc4n12)/C(=C\c1ccccc1)CCC3	41.3	43.8	31.9	7.51	8.86	10.4	42.4	47	50.3	38.6
O=c1c2ccc(Cl)cc2[nH]c2nc3sc4nc5ccccc5nc4n3c(=O)c12	43.1	48	31.5	7.07	9.5	12.7	40.5	51	47.3	38.3
